Measured values reported in PMC5420486 (Clinical cancer research : an official journal of the …, 2016).
Entries after “also recorded” stand apart in the source; their conditions may differ.

Columns and labels:
[1] = test system: advanced HCC patients; experiment: Pharmacogenomic and exploratory biomarker subgroup analyses of TTP; assay type: in vivo, human; conditions: 30 mg QD
Summary of the method: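 Advanced HCC patients took oral test compound once daily. For genotyping, venous blood DNA was typed at 20 SNPs in 14 candidate genes by Sanger sequencing or TaqMan assays. Circulating markers, including IL6, were measured by Searchlight at baseline (day 1). TTP ran from drug start to documented progression or death. Genotype was tested by time-to-event models with score (log-rank) test, unadjusted. Biomarkers were tested by proportional hazards regression, univariate and covariate-adjusted.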

[2] = test system: advanced hepatocellular carcinoma (HCC) patients; experiment: Anti-tumor activity and survival; assay type: in vivo, human
[3] = test system: Asian patients with advanced HCC; experiment: Phase I dose-escalation, standard 3+3 design; assay type: in vivo
[4] = Plasma pharmacokinetics, noncompartmental analysis; assay type: in vivo, human; conditions: for Tmax: human, plasma, oral
Summary of the method: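 Patients were dosed orally once daily. Blood was drawn within 60 minutes predose and at 1, 2, 3, 4, 6, 8 and 24 h post dose on days 1 and 15, in both escalation and expansion cohorts. Cmax, Tmax, AUC0-24, AUC0-∞, T1/2, C24 and CL/F were derived from plasma test compound concentrations by noncompartmental analysis.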

[5] = test system: patients with other solid tumors; conditions: other tumor types, predominantly non-Asian populations; cited from earlier work
[6] = test system: patients with advanced HCC; experiment: Safety assessment: adverse events graded by CTCAE v3.0; assay type: in vivo, human; conditions: for Diarrhoea: treatment-related AE
[7] = test system: Asia-Pacific patients with HCC; conditions: cited from earlier work
[8] = 30 mg QD, RECIST population (n=38)
[9] = 30 mg QD, mRECIST population (n=35)

SMILES: COc1cc2c(Oc3ccc(NC(=O)C4(C(=O)Nc5ccc(F)cc5)CC4)cc3F)ccnc2cc1OCCCN1CCOCC1 [foretinib]
- median TTP ([1]; one or no copy of NR1I3/CAR CAT haplotype): ≈ 6 months
- median TTP ([1]; two copies of NR1I3/CAR CAT haplotype): ≈ 2 months
- median time to progression (TTP) ([2]; 30 mg QD): 4.2 months
- Disease stabilization rate [2, 8]: 24 (63·2) n (%)
- Objective response rate [2, 8]: 3 (7·9) n (%)
- Patients achieving best overall response: Complete response [2, 8]: 0 n (%)
- Patients achieving best overall response: Disease progression [2, 8]: 14 (36.8) n (%)
- Patients achieving best overall response: Partial response [2, 8]: 3 (7.9) n (%)
- Patients achieving best overall response: Stable disease [2, 8]: 21 (55.3) n (%)
- median overall survival (OS) ([2]; 30 mg QD, all enrolled patients treated at the MTD (N=39), Kaplan-Meier): 15.7 months
- Disease stabilization rate ([2]; 30 mg QD, mRECIST): 82.9%
- median duration of response ([2]; 30 mg QD, mRECIST): 7.6 months
- Disease stabilization rate [2, 9]: 29 (82·9) n (%)
- Objective response rate [2, 9]: 8 (22·9) n (%)
- Patients achieving best overall response: Complete response [2, 9]: 0 n (%)
- Patients achieving best overall response: Disease progression [2, 9]: 6 (17·1) n (%)
- Patients achieving best overall response: Partial response [2, 9]: 8 (22·9) n (%)
- Patients achieving best overall response: Stable disease [2, 9]: 21 (60·0) n (%)
- objective response rate (ORR) ([2]; 30 mg QD, mRECIST, 35 evaluable patients): 22.9%
- Patients achieving ≥50% reduction from baseline AFP ([2]; 30 mg QD, patients with baseline AFP ≥200 ng/mL (n=15), mRECIST population): 7 (46·7) n (%)
- patients with a 50% decrease from baseline AFP at at least one time point ([2]; 30 mg, baseline AFP ≥ 200 ng/mL): 46.7%
- patients achieving a PR ([2]; 30 mg, mRECIST): eight
- maximum tolerated dose (MTD) ([3]; Asian patients with advanced HCC, oral, first-line): 30 mg QD
- dose-limiting toxicities (DLTs) ([3]; in vivo): no DLTs
- dose-proportionality assessment ([4]; 30 to 45 mg, day 15): dose proportionality was not achieved
- oral clearance (CL/F), 45-mg dose compared with 30-mg dose ([4]; day 15, N=6, interpret with caution): 50 % higher
- Tmax [4]: 3 to 3.5 h
- Tmax ([4]; 30 mg): 3 h
- previously reported MTD [5]: 60 mg QD
- fatal events ([6]; 30 mg): three
- relation of fatal events to study treatment ([6]; 30 mg): none of these events were considered related to study treatment
- dose reductions due to an AE ([6]; 30 mg QD): no patients; also recorded: no dose reductions
- Abdominal pain ([6]; 30 mg QD, N=39, all patients): 5 (12·8) n (%)
- Cough ([6]; 30 mg QD, N=39, all patients): 6 (15·4) n (%)
- Hypoalbuminaemia ([6]; 30 mg QD, N=39, all patients): 7 (17·9) n (%)
- Insomnia ([6]; 30 mg QD, N=39, all patients): 6 (15·4) n (%)
- Diarrhoea ([6]; 30 mg QD, N=39, all patients): 6 (15·4) n (%)
- Abdominal pain ([6]; 30 mg QD, N=39, grade 3): 3 (7·7) n (%)
- Cough ([6]; 30 mg QD, N=39, grade 3): 0 n (%)
- Hypoalbuminaemia ([6]; 30 mg QD, N=39, grade 3): 5 (12.8) n (%)
- Insomnia ([6]; 30 mg QD, N=39, grade 3): 1 (2.6) n (%)
- Diarrhoea ([6]; 30 mg QD, N=39, grade 3): 0 n (%)
- Abdominal pain ([6]; 30 mg QD, N=39, grade 4): 0 n (%)
- Cough ([6]; 30 mg QD, N=39, grade 4): 0 n (%)
- Hypoalbuminaemia ([6]; 30 mg QD, N=39, grade 4): 0 n (%)
- Insomnia ([6]; 30 mg QD, N=39, grade 4): 0 n (%)
- Oedema peripheral ([6]; 30 mg QD, N=39, grade 4): 1 (2.6) n (%)
- Diarrhoea ([6]; 30 mg QD, N=39, grade 4): 0 n (%)

SMILES: CNC(=O)c1cc(Oc2ccc(NC(=O)Nc3ccc(Cl)c(C(F)(F)F)c3)cc2)ccn1 [sorafenib]
- patients requiring dose reduction ([7]; Asia-Pacific patients with HCC): 30.9%
- median OS ([7]; pivotal Asia-Pacific sorafenib study): 6.5 months
